According to ChEMBL document CHEMBL1126202, “Dual-action penems and carbapenems” (J Med Chem, 1992):

Assays:
Escherichia coli = experiment: Minimum inhibitory concentration of the Penicillin G binding to Escherichia coli UB1005 PBPs.
[1] = Stability in pH 7.4 phosphate buffer at 37 degree C.; type: physicochemical
Outline: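 Compounds were held in pH 7.4 phosphate buffer at 37 °C and monitored by reverse-phase HPLC on a PRP-1 column with UV detection at 275–286 nm. The mobile phase was 0.01 M tetradecyltrimethylammonium bromide in pH 8.2 phosphate/acetonitrile. Product-peak decline was followed to at least 50%, and half-life was taken from semilogarithmic plots.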

Serratia marcescens = experiment: In vitro antibacterial activity against Serratia marcescens SM (constitutive beta-lactamase producer); type: functional
Outline: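 MIC was determined by agar dilution on Mueller-Hinton agar. Serial 2-fold aqueous dilutions were diluted 10-fold in agar to give final concentrations of 128 to 0.0156 μg/mL. Plates were inoculated by Steers replicator with overnight broth cultures diluted 100-fold.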

Proteus vulgaris = experiment: In vitro antibacterial activity against Proteus vulgaris ATCC 6380 (constitutive beta-lactamase producer); type: functional
Outline: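 Proteus MICs were determined by agar dilution on Mueller-Hinton agar containing 3% agar. Plates were replicator-inoculated with 100-fold-diluted overnight broth cultures.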

C[C@@H](O)[C@H]1C(=O)N2C(C(=O)[O-])=C(COC(=O)N3CCN(c4cc5c(cc4F)c(=O)c(C(=O)O)cn5C4CC4)CC3)S[C@H]12.[Na+]
MIC (Escherichia coli): 4 µg/mL

C[C@@H](O)[C@H]1C(=O)N2C(C(=O)[O-])=C(COC(=O)c3cn(CCF)c4c(F)c(N5CCN(C)CC5)c(F)cc4c3=O)S[C@H]12.[Na+]
half-life [1]: 52 h

C[C@@H](O)[C@H]1C(=O)N2C(C(=O)[O-])=C(CO)S[C@H]12.[Na+]
MIC (Serratia marcescens): 8 µg/mL
MIC (Proteus vulgaris): 8 µg/mL
